Assay results taken from ChEMBL document CHEMBL1157130, “Cytotoxic naphthoquinones from Alkanna cappadocica ( perpendicular)” (J Nat Prod, 2010).

Legend:
[1] = system: HT-29; test: Cytotoxicity against human HT-29 cells after 48 hrs by MTT assay; assay type: functional, cell-based; settings: HT-29, 48 h
Summary of the method: (§1)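 Cells grown in RPMI 1640 or DMEM-Ham's F12 with 10% FBS, 2 mmol/L L-glutamine, penicillin/streptomycin, at 37 °C, 5% CO2. Exponential-phase cells seeded at 6000/well, incubated 24 h, then exposed 48 h to 0.1–10 µM compound (DMSO ≤0.1% final). MTT 0.5 mg/mL added for 3 h, formazan dissolved in DMSO, read at 570-690 nm. IC50 from % viability; three independent assays, triplicate wells.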

[2] = system: MDA-MB-231; test: Cytotoxicity against human MDA-MB-231 cells after 48 hrs by MTT assay; assay type: functional, cell-based; settings: MDA-MB-231, 48 h; summary of the method: as §1
[3] = system: PC-3; test: Cytotoxicity against human PC3 cells after 48 hrs by MTT assay; assay type: functional, cell-based; settings: PC-3, 48 h; summary of the method: as §1
[4] = system: AU565; test: Cytotoxicity against human AU565 cells after 48 hrs by MTT assay; assay type: functional, cell-based; settings: AU565, 48 h; summary of the method: as §1
[5] = system: HepG2; test: Cytotoxicity against human HepG2 cells after 48 hrs by MTT assay; assay type: functional, cell-based; settings: HepG2, 48 h; summary of the method: as §1
[6] = system: LNCaP; test: Cytotoxicity against human LNCAP cells after 48 hrs by MTT assay; assay type: functional, cell-based; summary of the method: as §1
[7] = system: MCF7; test: Cytotoxicity against human MCF7 cells after 48 hrs by MTT assay; assay type: functional, cell-based; settings: MCF7, 48 h; summary of the method: as §1
[8] = system: HeLa; test: Cytotoxicity against human HeLa cells after 48 hrs by MTT assay; assay type: functional, cell-based; summary of the method: as §1
[9] = system: SK-BR-3; test: Cytotoxicity against human SKBR3 cells after 48 hrs by MTT assay; assay type: functional, cell-based; settings: SK-BR-3, 48 h; summary of the method: as §1
[10] = system: DU-145; test: Cytotoxicity against human DU145 cells after 48 hrs by MTT assay; assay type: functional, cell-based; settings: DU-145, 48 h; summary of the method: as §1
[11] = system: SAOS-2; test: Cytotoxicity against human Saos2 cells after 48 hrs by MTT assay; assay type: functional, cell-based; settings: SAOS-2, 48 h; summary of the method: as §1
[12] = Cytotoxicity against human Hep3B cells after 48 hrs by MTT assay; assay type: functional, cell-based, Hep 3B2; summary of the method: as §1
[13] = system: Vero; test: Cytotoxicity against african green monkey Vero cells after 48 hrs by MTT assay; assay type: cell-based; settings: Chlorocebus sabaeus; summary of the method: as §1
[14] = system: NIH3T3; test: Cytotoxicity against mouse 3T3 cells after 48 hrs by MTT assay; assay type: cell-based; settings: NIH3T3, 48 h; summary of the method: as §1

Compound	IC50 [1] [µM]	IC50 [2] [µM]	IC50 [3] [µM]	IC50 [4] [µM]	IC50 [5] [µM]	IC50 [6] [µM]	IC50 [7] [µM]	IC50 [8] [µM]	IC50 [9] [µM]	IC50 [10] [µM]	IC50 [11] [µM]	IC50 [12] [µM]	IC50 [13] [µM]	IC50 [14] [µM]
COc1ccc(O)c2c1C(=O)C(CCC=C(C)C)=CC2=O	5.98	5.11	7.48	7.08	8.05	11.1	11.9	6.38	6.52	12.1	12.5	24.5	6.39	6.57
COc1cccc2c1C(=O)c1c(O)c3c(c(O)c1C2=O)C[C@@](O)(C(=O)CO)C[C@@H]3O[C@H]1C[C@H](N)[C@H](O)[C@H](C)O1 [DOXORUBICIN]	2.05	2	3.16											3.7
CC(C)=CCCC1=CC(=O)c2c(O)ccc(O)c2C1=O [DEOXYSHIKONIN]	5.12	5.08	4.29	0.92	0.9	12.2	0.79	0.85	0.69	1.24	0.85	6.02	0.66	5.84
CC(C)=CC[C@H](O)C1=CC(=O)c2c(O)ccc(O)c2C1=O [ALKANNIN]	4.03	4.27	3.25	0.9	3.8	10.7	3.06	0.91	0.78	5.02	2.31	3.84	0.7	5.21
COc1ccc(O)c2c1C(=O)C=C([C@H](CC=C(C)C)OC(C)=O)C2=O	0.62	0.09	0.78	0.59	0.87	11	14.1	0.66	0.44	7.41	13.8	10.2	0.59	0.66
CC(C)=CC[C@H](OC(=O)C=C(C)C)C1=CC(=O)c2c(O)ccc(O)c2C1=O	0.8	0.32	1.1	0.62	1	11.3	5.15	0.96	0.68	4.81	0.84	4.09	0.32	0.77
COc1ccc(O)c2c1C(=O)C=C([C@H](CC=C(C)C)OC(=O)C=C(C)C)C2=O	0.59	0.26	0.42	0.75	0.97	11.4	14.8	0.82	0.83	8.55	14.5	11.8	0.79	4.67
COc1cc([C@@H]2c3cc4c(cc3[C@@H](O[C@@H]3O[C@@H]5CO[C@@H](C)O[C@H]5[C@H](O)[C@H]3O)[C@H]3COC(=O)[C@H]23)OCO4)cc(OC)c1O [ETOPOSIDE]	30.4	23.2	69.5											63
COc1ccc(O)c2c1C(=O)C=C(CCC=C(C)C)C2=O	5.09	1.19	6.81	0.88	7.64	10.9	16	0.91	2.2	8.71	20.4	15.8	0.98	5.18
CC(=O)O[C@@H](CC=C(C)C)C1=CC(=O)c2c(O)ccc(O)c2C1=O [ACETYLALKANNIN]	10.5	8.47	11	0.88	7.41	11.5	7.05	6.75	1.66	6.65	4.93	6.06	0.76	7.73
